Experimental data reported in PubChem BioAssay AID504525 (Broad Institute, 2011).
The source made the active and inactive calls.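 Rule for the calls: active = fitted dose curve showing toxicity with half-maximal concentration at most ten times the top tested dose; inconclusive = flat curve with 30 to 70% toxicity, or poor fit; inactive = the rest.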

assay: mammalian cell viability loss with fluconazole – NIH-3T3, powder samples, set 7, cytotoxicity control for antifungal drug resistance project, dose response (AID 504525); settings: NIH-3T3 viability with fluconazole, Alamar Blue, 48 h; series mostly up to 26 µM
Method in brief: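 test system = NIH 3T3 fibroblasts | probe or stimulus = fluconazole co-treatment at 8 µg/mL final | dosing = dose series up to 26 µM | times = overnight plating, 48 h 37 °C exposure, 2-3 h Alamar Blue | detection = Alamar Blue fluorescence at 1:200 final dilution, excitation 544 nm, emission 590 nm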

Compound	outcome
O=C(Cn1c2ccccc2c2nc3n(c(=O)c21)CCS3)N1CCC(F)(F)CC1	inactive
COC(=O)Cn1nc(-c2cccnc2)c2ccccc21	inactive
O=C(Cn1c2ccc(F)cc2c2nc3n(c(=O)c21)CCS3)N1CC=CC1	inactive
COC(=O)Cn1nc(-c2cnco2)c2ccccc21	inactive
COC(=O)Cn1nc(-c2cccc(OC)c2)c2ccccc21	inactive
COC(=O)Cn1nc(-c2cscn2)c2ccccc21	inactive
O=C(Cn1c2ccccc2c2nc3n(c(=O)c21)CCS3)N1CCC(F)(F)C1	inactive
CC1CCN(CCn2c3ccccc3c3nc4n(c(=O)c32)CCS4)CC1	inactive
COC(=O)Cn1nc(C(C)(C)C)c2ccccc21	inactive
COC(=O)Cn1nc(C2CC2)c2ccccc21	inactive
COC(=O)Cn1c2ccc(F)cc2c2nc3n(c(=O)c21)CCS3	inactive
COC(=O)Cn1nc(C2CCCCC2)c2ccccc21	inactive
O=C(Cn1c2ccccc2c2nc3n(c(=O)c21)CCS3)N1CC=CC1	inactive
O=C(Cn1c2ccc(F)cc2c2nc3n(c(=O)c21)CCS3)N1CCC(F)(F)C1	inactive
O=C(O)Cn1c2ccc(F)cc2c2nc3n(c(=O)c21)CCS3	inactive
CC1(O)CN(C(=O)Cn2c3ccccc3c3nc4n(c(=O)c32)CCS4)C1	inactive
c1ccc(-c2nn(Cc3nnco3)c3ccccc23)cc1	inactive
CN1CCN(C(=O)Cn2c3ccccc3c3nc4n(c(=O)c32)CCS4)CC1	inactive
COC(=O)Cn1nc(-c2ccccc2)c2cccnc21	inactive
CCc1nn(CC(=O)OC)c2ccccc12	inactive
O=C(O)Cn1c2ccccc2c2nc3n(c(=O)c21)CCS3	inactive
COC(=O)Cn1nc(-c2cccc(C)c2)c2ccccc21	inactive
COC(=O)n1nc(-c2ccccc2)c2ccccc21	inactive
COC(=O)Cn1nc(-c2cccc(F)c2)c2ccccc21	inactive
O=C(Cn1c2ccc(F)cc2c2nc3n(c(=O)c21)CCS3)N1CCC(F)(F)CC1	inactive
